# Legend:
# [1] = Activity relative to erythromycin A
# [2] = species on record: Oryctolagus cuniculus; test: The compound was tested in vitro for prokinetic activity as smooth muscle contractility in isolated rabbit duodenum; type: functional, Muscle tissue
# [3] = Oral bioavailability in dog; type: ADME, organism-based, Canis lupus familiaris; settings: in vivo
# Method in brief: (§1)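 Groups of fasted male/female beagle dogs received the lactobionate salt as a 2 mg/mL solution, at 0.5 mg/kg iv or 1 mg/kg po. Blood was sampled at set times over 12 h. Parent drug was extracted from alkalized plasma with EtOAc:hexane (1:1) and measured by reverse-phase HPLC (pH 6.9 phosphate mobile phase) with oxidative electrochemical detection. The assay was linear over 0-500 ng/mL, with LOQ ~7 ng/mL.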
# [4] = Half life period after oral administration in the dog; type: ADME, organism-based, Canis lupus familiaris; settings: in vivo; method in brief: as §1
Structure (SMILES),Relative activity [1],pED50 [2],bioavailability [3],half-life [4]
CC[C@H]1OC(=O)[C@H](C)[C@@H](O[C@H]2C[C@@](C)(OC)[C@@H](O)[C@H](C)O2)[C@H](C)[C@@H](O[C@@H]2O[C@H](C)C[C@H](N(C)C)[C@H]2O)[C@@]2(C)CC(C)=C(O2)[C@H](C)[C@@H](O)[C@H]1C,2.83,8.68,,
CC[C@H]1OC(=O)[C@H](C)[C@@H](O[C@H]2C[C@@](C)(OC)C[C@H](C)O2)[C@H](C)[C@@H](O[C@@H]2O[C@H](C)C[C@H](NC)[C@H]2O)[C@@]2(C)CC(C)=C(O2)[C@H](C)[C@@H](O)[C@H]1C,> 6.15,>12,23.8%,2 h
CC[C@H]1OC(=O)[C@H](C)[C@@H](O[C@H]2C[C@@](C)(OC)[C@@H](O)[C@H](C)O2)[C@H](C)[C@@H](O[C@@H]2O[C@H](C)C[C@H](N(C)C)[C@H]2O)[C@@]2(C)CC(C)=C(O2)[C@H](C)[C@@H](O)[C@]1(C)O,2.55,8.4,,
CC[C@H]1OC(=O)[C@H](C)[C@@H](O[C@H]2C[C@@](C)(OC)C[C@H](C)O2)[C@H](C)[C@@H](O[C@@H]2O[C@H](C)C[C@H](N(C)CC)[C@H]2O)[C@@]2(C)CC(C)=C(O2)[C@H](C)[C@@H](O)[C@H]1C [ALEMCINAL],> 6.15,>12,39%,5.5 h
CC[C@H]1OC(=O)[C@H](C)[C@@H](O[C@H]2C[C@@](C)(OC)C[C@H](C)O2)[C@H](C)[C@@H](O[C@@H]2O[C@H](C)C[C@H](NC)[C@H]2O)[C@@]2(C)CC(C)=C(O2)[C@H](C)[C@@H](O)[C@]1(C)O,3.89,9.74,,
CC[C@H]1OC(=O)[C@H](C)[C@@H](O[C@H]2C[C@@](C)(OC)C[C@H](C)O2)[C@H](C)[C@@H](O[C@@H]2O[C@H](C)C[C@H](N(C)CC)[C@H]2O)[C@@]2(C)CC(C)=C(O2)[C@H](C)[C@@H](O)[C@]1(C)O,5.3,11.15,2.7%,2.6 h
CC[C@H]1OC(=O)[C@H](C)[C@@H](O[C@H]2C[C@@](C)(OC)[C@@H](O)[C@H](C)O2)[C@H](C)[C@@H](O[C@@H]2O[C@H](C)C[C@H](N(C)C)[C@H]2O)[C@](C)(O)C[C@@H](C)C(=O)[C@H](C)[C@@H](O)[C@]1(C)O [ERYTHROMYCIN],,5.85,,
CC[C@H]1OC(=O)[C@H](C)[C@@H](O[C@H]2C[C@@](C)(OC)C[C@H](C)O2)[C@H](C)[C@@H](O[C@@H]2O[C@H](C)C[C@H](N(C)C)[C@H]2O)[C@@]2(C)CC(C)=C(O2)[C@H](C)[C@@H](O)[C@]1(C)O,2.56,8.41,,
CC[C@H]1OC(=O)[C@H](C)[C@@H](O[C@H]2C[C@@](C)(OC)[C@@H](O)[C@H](C)O2)[C@H](C)[C@@H](O[C@@H]2O[C@H](C)C[C@H](N(C)CC)[C@H]2O)[C@@]2(C)CC(C)=C(O2)[C@H](C)[C@@H](O)[C@]1(C)O,2.6,8.45,1.4%,2.4 h
CC[C@H]1OC(=O)[C@H](C)[C@@H](O[C@H]2C[C@@](C)(OC)C[C@H](C)O2)[C@H](C)[C@@H](O[C@@H]2O[C@H](C)C[C@H](N(C)C)[C@H]2O)[C@@]2(C)CC(C)=C(O2)[C@H](C)[C@@H](O)[C@H]1C,5.41,11.26,,
CC[C@H]1OC(=O)[C@H](C)[C@@H](O[C@H]2C[C@@](C)(OC)[C@@H](O)[C@H](C)O2)[C@H](C)[C@@H](O[C@@H]2O[C@H](C)C[C@H](NC)[C@H]2O)[C@@]2(C)CC(C)=C(O2)[C@H](C)[C@@H](O)[C@]1(C)O,1.3,7.1,,

# — ChEMBL document CHEMBL1128367, “Synthesis of 4"-deoxy motilides: identification of a potent and orally active prokinetic drug candidate” (J Med Chem, 1995)
